In the library only some 6.7% were active in any assay of this set; here they are far more common.
CSC inhib = cancer stem cell inhibition; cancer stem cell-like cells viability, luminescence; inhibition, % at 7.5 µM; actives 1.1% (n = 300,000); AID 2717; in the data active = inhibition above about 75%; tested in HMLE shEcad cells
Beta cell apopt = blocks beta cell apoptosis. INS-1E cytokine-induced death, ATP luminescence, 48 h; percent of positive-control rescue, neutral wells zero. protection from apoptosis, % (test concentration not listed). actives 0.8% (n = 300,000);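 active = Every replicate reaches about 75%, or at least half do and their mean reaches it too, limit read from the data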;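 note: higher means more ATP so stronger rescue from cytokine killing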
GRIN3A LBD mod = modulates the human NR3A ligand-binding domain | Tm shift relative to glycine control, % at 25 µM | actives 2.5% (n = 340,000) | NR3A LBD differential scanning fluorimetry, Tm shift; 0% = protein alone, 100% = glycine-bound protein;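 active = melting temperature shift of at least 10% of the positive control shift, at one fixed dose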
T cruzi inh = T. cruzi replication inhibition; T. cruzi beta-gal in NIH3T3, luminescence, 90 h; actives 1.4% (n = 300,000); inhibition, % (concentration not given with the values);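 active = mean inhibition across valid replicates above about 55%, limit read from the data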;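 note: signal also drops with host cell toxicity which is not excluded here; higher percent means less beta-gal luminescence so fewer parasites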
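Assay system: NIH/3T3 host cells with β-galactosidase reporter T. cruzi; input: 5,000 host fibroblasts per well; compound: single 50 nL compound addition per well in DMSO; timing: ≥90 h infection period, 3 h prior cell attachment; measured by: GalScreen β-gal luminescence, detergent lysis, 60 min; evaluation: percent inhibition of parasite-derived β-gal signal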
CHOP inhibitor = blocks CHOP induction under ER stress; actives 3.8% (n = 220,000); AID 2732; CHO-K1 CHOP-promoter luciferase, tunicamycin-induced, 15-18 h; inhibition, % at 10 µM;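 active = compounds that reduced the stress-induced luciferase reporter signal by more than about 70% of percent inhibition, limit read from the data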
PREPL inhibitor = human PREPL enzyme inhibition; Q4J6C6; recombinant PREPL, fluorescence polarization activity-based probe; inhibition, % at 5.96 µM; actives 0.68% (n = 320,000); AID 2751; in the data active = inhibition above about 43%
Target sequence (Q4J6C6 whole entry, looked up): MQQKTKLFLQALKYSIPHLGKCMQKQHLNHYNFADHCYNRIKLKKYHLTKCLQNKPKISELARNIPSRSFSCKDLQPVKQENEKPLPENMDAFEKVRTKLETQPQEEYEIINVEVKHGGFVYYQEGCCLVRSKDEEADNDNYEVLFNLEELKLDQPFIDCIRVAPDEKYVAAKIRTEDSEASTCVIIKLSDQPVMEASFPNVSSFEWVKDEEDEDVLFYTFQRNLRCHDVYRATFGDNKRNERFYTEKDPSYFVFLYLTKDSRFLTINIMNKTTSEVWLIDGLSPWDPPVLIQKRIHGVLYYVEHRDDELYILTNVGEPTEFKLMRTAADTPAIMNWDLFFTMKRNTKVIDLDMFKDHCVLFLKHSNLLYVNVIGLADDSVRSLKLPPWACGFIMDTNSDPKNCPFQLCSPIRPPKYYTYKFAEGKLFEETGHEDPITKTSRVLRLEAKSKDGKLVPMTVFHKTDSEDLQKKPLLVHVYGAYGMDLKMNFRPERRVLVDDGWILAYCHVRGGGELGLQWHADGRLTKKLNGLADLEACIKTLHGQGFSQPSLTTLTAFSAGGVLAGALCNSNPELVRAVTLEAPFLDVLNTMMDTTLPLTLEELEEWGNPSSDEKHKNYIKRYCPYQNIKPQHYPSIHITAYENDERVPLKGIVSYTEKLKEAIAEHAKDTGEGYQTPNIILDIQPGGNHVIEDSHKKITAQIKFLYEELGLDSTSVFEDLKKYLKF
Each line names hits and unclear results; the compound was inactive in the other large screens.

O=S(=O)(c1ccccc1)c1nc(NCc2ccccc2)sc1Cl	none
C=CCNC(=S)NNc1nc(Nc2ccccc2)nc(N2CCCCC2)n1	CHOP inhibitor 73.9
COC(=O)C1CN(Cc2ccccc2)C(=O)C1=O (stereo unspecified)	none (no result: CSC inhib, Beta cell apopt, T cruzi inh, CHOP inhibitor, PREPL inhibitor)
O=C1C[C@@H]2c3c(cccc3CN1Cc1ccc(Br)cc1)C[C@@H](O)[C@H]2O	none (no result: CSC inhib, Beta cell apopt, T cruzi inh, CHOP inhibitor, PREPL inhibitor)
O=C(Nc1ccccc1)Nc1cnccn1	none (no result: CHOP inhibitor)
S=C(Nc1ccc(Cl)c(Cl)c1)N1CCN(c2ccccn2)CC1	GRIN3A LBD mod 11.0 (no result: CSC inhib, Beta cell apopt, CHOP inhibitor)
c1ccc(CN2CCN(c3nc(-c4ccccc4)nc(-n4ccnc4)n3)CC2)cc1	T cruzi inh 60
COCCNC(=O)c1cc2oc3ccccc3c2n1C	none
CN1C(=O)C2(OCC(COc3ccc(Cl)cc3)O2)c2ccccc21 (stereo unspecified)	CHOP inhibitor 80.6 (no result: GRIN3A LBD mod)
O=[N+]([O-])c1cc(S(=O)(=O)N2CCCC2)ccc1NCCCN1CCOCC1	none
COc1ccc(-c2cc(-c3ccc(F)cc3)nc(N3CCN(C)CC3)n2)cc1	CHOP inhibitor 87 (no result: Beta cell apopt)
CCCCN(C(=O)COC(=O)COc1c(C)cc(C)cc1C)c1c(N)n(CCC)c(=O)[nH]c1=O	GRIN3A LBD mod 32 (no result: CHOP inhibitor)
CCCCCn1c(SCc2cccc(C)c2)nc2c1c(=O)[nH]c(=O)n2C	CHOP inhibitor 92
Cc1ccc(NC(=O)c2ccccc2O)cc1	none (no result: CSC inhib)
CN(CCCOc1ccccc1Br)Cc1ccccc1	none
COC(=O)c1ccsc1-n1cc(C#N)c(=O)n(C)c1=O	none
Cc1ccc(-c2cc(C(=O)OCC(=O)N(C)c3c(N)n(Cc4ccccc4)c(=O)[nH]c3=O)c3ccccc3n2)o1	none (no result: CHOP inhibitor)
O=C(Nc1ccccc1)Nc1ccc(NC(=O)c2ccccc2O)cc1	GRIN3A LBD mod 42 (no result: CHOP inhibitor)
Cc1ccc(C(=O)Nc2ccc3c(c2)CCC3)o1	none
Clc1cccc(-c2nnc(SCc3nc4ccccc4[nH]3)n2Cc2ccco2)c1	none
CCN(CC)CCCC(C)Nc1c2ccc(Cl)cc2nc2ccc(OC)cc12 (stereo unspecified)	none (no result: CSC inhib, Beta cell apopt, GRIN3A LBD mod, T cruzi inh, PREPL inhibitor)
O=C(CSc1nc(-c2ccco2)cc(C(F)(F)F)n1)Nc1ccccc1C(F)(F)F	CSC inhib 75, CHOP inhibitor 77
CC(=O)NS(=O)(=O)c1ccc(NC(=O)[C@@H]2CCCN2S(=O)(=O)c2ccc(Cl)cc2)cc1	none (no result: T cruzi inh, CHOP inhibitor)
O=C1C2C3C=CC(C2C(=O)N1c1cccc(O)c1)C1C2C(=O)N(c4cccc(O)c4)C(=O)C2C31 (stereo unspecified)	none
CC[C@@H]1C/C=C\Cc2ccccc2[C@@H](C(=O)C[C@H](O)CC(C)=O)OC1=O	none (no result: T cruzi inh, CHOP inhibitor)
Fc1cccc(Cl)c1-c1nnc2ccc3ccccc3n12	Beta cell apopt 100.6
Oc1ccccc1C=NCCN1CCN(CCN=Cc2ccccc2O)C1c1ccccc1O (stereo unspecified)	none (no result: CSC inhib, Beta cell apopt, T cruzi inh, CHOP inhibitor, PREPL inhibitor)
COc1ccc(-c2cc(C(=O)N3CCCC(C(F)(F)F)C3)c3ccccc3n2)cc1OC (stereo unspecified)	GRIN3A LBD mod 18.1 (no result: CHOP inhibitor)
Cc1ccc(C(C(=O)Nc2ccc3c(c2)OCO3)N(C)C(=O)/C=C\c2ccc3c(c2)OCO3)cc1 (stereo unspecified)	GRIN3A LBD mod 13.4
CCCCCCSC1=C(C#N)C(c2ccccc2)CC(=O)N1 (stereo unspecified)	CHOP inhibitor 77.4
CCCc1c(C(=O)N/N=C/c2ccco2)nnn1-c1nonc1N	none (no result: CHOP inhibitor)
CN(C)CCCNC(=O)c1ccc(Cl)c(S(=O)(=O)N(C)c2ccccc2)c1	T cruzi inh 65.3
NC(=O)c1ccc(C(F)(F)F)n(Cc2cccc(Cl)c2)c1=O	CHOP inhibitor 72.2
O=[N+]([O-])c1ccc(Nc2cccc(F)c2)nc1	GRIN3A LBD mod 25
CCC(C)NC(=O)c1ccc(NC(=O)C2=C(C)OCCS2)cc1 (stereo unspecified)	none (no result: CHOP inhibitor)
Clc1ccc(OCc2nnc(SCc3nc4ccccc4[nH]3)n2Cc2ccco2)cc1	CHOP inhibitor 81.1
CCOc1cc(C)c(Cl)cc1S(=O)(=O)NCc1ccco1	GRIN3A LBD mod 19.6 (no result: CSC inhib)
COc1ccc(-c2ccc(SCC(=O)NC3CCCCC3)nn2)cc1OC	none (no result: CHOP inhibitor)
ON/C=N/C(=S)Nc1ncc(C(F)(F)F)cc1Cl	none
FC(F)(F)c1ccc(-c2noc(CN3CCCN(C4CCCCC4)CC3)n2)cc1	CSC inhib 106
Fc1ccc(-[n+]2nc(Nc3ccccc3)sc2-c2c(Cl)cccc2Cl)cc1	none (no result: CHOP inhibitor)
CSC(=Nc1ccccc1)C(C#N)c1nc2ccccc2[nH]1 (stereo unspecified)	CHOP inhibitor 82 (no result: Beta cell apopt)
Nc1n[nH]c(N)c1N=Nc1ccccc1	none
Nc1nonc1-n1nnc(C(=O)N/N=C/c2c(Cl)cccc2Cl)c1CSC1=NCCS1	none (no result: CSC inhib)
Cc1cc(C)cc(NC(=O)Cn2cc3c(n2)CCCCC3)c1	none (no result: GRIN3A LBD mod)
Cc1ccc(N2C(N)=C(C#N)C(c3cc(CN4CCOCC4)cs3)C3=C2CC(C)(C)CC3=O)cc1 (stereo unspecified)	none
COc1ccc(-c2cn3c(C)c(C(=O)Nc4cccc(NC(C)=O)c4)sc3n2)cc1	GRIN3A LBD mod 13.2
O=C(Nc1ccc2[nH]ncc2c1)c1ccccc1Br	none (no result: CHOP inhibitor)
CCOC(=O)N1CCN(c2nc(-c3ccco3)cc(C(F)(F)F)n2)CC1	CHOP inhibitor 86
Cc1cccc(CSC(Nc2ccc(F)cc2)=C(C#N)C#N)c1	Beta cell apopt 105.7
O=C(Nc1ccccc1)Nc1nnc(-c2cccs2)s1	GRIN3A LBD mod 22.0
COc1ccc(/C=N/NC(=O)c2[nH]c3ccc(Br)cc3c2-c2ccccc2)cc1	GRIN3A LBD mod 18.2
Cc1cc2oc3c(c(=O)c2cc1C)C(c1cccc(Br)c1)N(Cc1ccco1)C3=O (stereo unspecified)	none
CC(=O)c1sc(Nc2nc3cc4c(cc3s2)OCO4)nc1C	none (no result: CSC inhib, Beta cell apopt, PREPL inhibitor)
Oc1cc2c(cc1C(c1ccc(Cl)c(Cl)c1)N1CCCC1)OCO2 (stereo unspecified)	GRIN3A LBD mod 40 (no result: CSC inhib, Beta cell apopt, PREPL inhibitor)
Cc1nn2c(N)c(-c3ccccc3)cnc2c1-c1ccccc1	none (no result: CHOP inhibitor)
CC(C)CN(/C=N/c1sc2c(c1C#N)CCCCC2)CC(C)C	CHOP inhibitor 73.5
CCc1cc(C(=O)NCC2CCCO2)sc1C (stereo unspecified)	none (no result: CHOP inhibitor)
O=S(=O)(c1cccc2ccccc12)N1CCC2CC1c1cc(Cl)ccc12 (stereo unspecified)	none (no result: CSC inhib, Beta cell apopt, T cruzi inh, CHOP inhibitor, PREPL inhibitor)
CC(C)N1CCc2c(sc(NC(=O)c3ccc(C(=O)c4ccccc4)cc3)c2C(N)=O)C1	none (no result: Beta cell apopt, CHOP inhibitor)
Cc1cc(C(=O)N/N=C/c2cc(N=Nc3ccccc3)ccc2O)n[nH]1	CSC inhib 108.7, Beta cell apopt 83.3, CHOP inhibitor 88.8
O=C(NC12CC3CC(CC(C3)C1)C2)N(Cc1ccccc1)Cc1ccncc1	none (no result: CSC inhib)
CCOc1ccc2nc(N3C(=O)/C(=C/c4ccc(Cl)cc4)NC3=S)sc2c1	CHOP inhibitor 105 (no result: CSC inhib, Beta cell apopt, PREPL inhibitor)
CC(c1ccccc1)N1CC(C(=O)N2CCN(c3ccc(F)cc3)CC2)CC1=O (stereo unspecified)	none
OCC1NC[C@@H](O)C(O)[C@@H]1O (stereo partly specified)	none (no result: CSC inhib, Beta cell apopt, GRIN3A LBD mod, T cruzi inh, PREPL inhibitor)
CN(C)c1ccc(Nc2ccc([N+](=O)[O-])cn2)cc1	none (no result: Beta cell apopt, CHOP inhibitor)
Cc1ccc(CN2CC(C(=O)Nc3cc(C)ccn3)CC2=O)cc1 (stereo unspecified)	none (no result: CHOP inhibitor)
Cc1cc(C=C2C(=O)c3ccccc3C2=O)c(C)n1-c1ccccc1	CHOP inhibitor 84 (no result: CSC inhib)
COc1ccc(Cl)cc1NC(=O)CN(C)C(=O)c1n[nH]c2ccccc12	none (no result: CHOP inhibitor)
c1ccc(CN2CCCC3(CCCN(Cc4nc(COc5ccccc5)no4)C3)C2)cc1 (stereo unspecified)	T cruzi inh 61
O=C(CCCc1ccccc1)N1CCN(C2CCCCC2)CC1	none (no result: CSC inhib, Beta cell apopt, CHOP inhibitor)
Cc1ccc(C(=O)c2ccc(O)cc2)cc1C	none (no result: T cruzi inh)
S=c1[nH]nc(-c2ccccc2)n1/N=C/c1ccc(-c2ccccc2Cl)o1	CSC inhib 102.4

Assay outcomes deposited in PubChem by several laboratories.
